Reference: ChEMBL document CHEMBL5625195, “Identification of novel tetrahydroquinoxaline derived phenyl ureas as modulators of the hepatitis B virus nucleocapsid assembly” (Eur J Med Chem, 2023)
The source made the active and inactive calls. No cut-off for these calls is given here.

Assays:
[1] = system: Hepatitis B virus; assay: Antiviral activity against HBV infected in AML12HBV10 cells assessed as reduction in encapsidated pgRNA at 5 uM after 2 days by Northern blot hybridization; type: functional, organism-based; settings: time 2.0 day
Outline: (§1)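 AML12HBV10 cells were induced by tetracycline withdrawal for 24 h, then mock (DMSO) or compound treated for 48 h, with tetracycline-maintained cells as negative control. Encapsidated pgRNA was detected by Northern blot hybridization, using ribosomal RNA as loading control.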

[2] = system: Hepatitis B virus; assay: Antiviral activity against HBV infected in AML12HBV10 cells assessed as reduction in viral DNA replication at 5 uM after 2 days by Northern blot hybridization; type: functional, organism-based; settings: time 2.0 day
Outline: (§2)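 AML12HBV10 cells in 24-well plates were kept with or without tetracycline for 24 h. Tet-maintained cells served as the no-pgRNA negative control. Cells were then mock (DMSO) or compound treated for 48 h. Total viral RNA and encapsidated pgRNA were read by Northern blot with rRNA as loading control. Core protein was read by Western blot (C-terminal 14-residue antibody, β-actin control), capsids by native particle gel assay, and replication intermediates by Southern blot.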

[3] = system: Hepatitis B virus; assay: Antiviral activity against HBV infected in AML12HBV10 cells assessed as reduction viral replication incubated for 48 hrs; type: functional, organism-based; settings: AML12HBV10, 48 h
Outline: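 AML12HBV10 cells were seeded at 2 x 10^4 per well without tetracycline. After one day, 2-fold serial dilutions (10 μM to 0.08 μM) were applied for 48 h. Lysates were denatured, neutralized and dot-blotted, then hybridized with a 32P-labelled riboprobe specific for HBV minus-strand DNA and read by phosphorimager. EC50 was the concentration reducing HBV DNA by 50%.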

[4] = system: AML12; assay: Cytotoxicity against mouse AML12 cells assessed as reduction in cell viability incubated for 48 hrs by MTT assay; type: toxicity, cell-based; settings: aml12, 48 h
Outline: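 Stable AML12HBV10 hepatocytes (AML12-derived), cultured without tetracycline, were exposed to 2-fold serial dilutions (50 μM to 1.56 μM) for 48 h. Viability was inspected microscopically and quantified by MTT. CC50 was the concentration lowering viability by 50%.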

[5] = system: Hepatitis B virus; assay: Antiviral activity against HBV infected in AML12HBV10 cells assessed as change in total viral RNA at 1 to 5 uM after 2 days by Northern blot hybridization; type: functional, organism-based; settings: dose 1-5 µM, time 2.0 day; outline: as §2
[6] = system: Hepatitis B virus; assay: Antiviral activity against HBV infected in AML12HBV10 cells assessed as change in core protein at 1 to 5 uM after 2 days by Northern blot hybridization; type: functional, organism-based; settings: dose 1-5 µM, time 2.0 day; outline: as §2
[7] = system: Hepatitis B virus; assay: Antiviral activity against HBV infected in AML12HBV10 cells assessed as decrease in capsid assembly at 1 to 5 uM after 2 days by Northern blot hybridization; type: functional, organism-based; settings: dose 1-5 µM, time 2.0 day
Outline: (§3)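 AML12HBV10 cells (mouse hepatocyte line carrying tetracycline-inducible, envelope-deficient HBV genome) in 24-well plates. Tetracycline was removed for 24 h before treatment; tetracycline-maintained cells served as negative control. Cells were mock (DMSO) or compound treated for a further 48 h. Intracellular capsids and core-associated DNA were resolved by native agarose gel particle assay.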

[8] = system: Hepatitis B virus; assay: Antiviral activity against HBV infected in AML12HBV10 cells assessed as decrease in encapsidated pgRNA at 1 to 5 uM after 2 days by Northern blot hybridization; type: functional, organism-based; settings: dose 1-5 µM, time 2.0 day; outline: as §1
[9] = system: Hepatitis B virus; assay: Antiviral activity against HBV infected in AML12HBV10 cells assessed as decrease in viral DNA replication at 1 to 5 uM after 2 days by Northern blot hybridization; type: functional, organism-based; settings: dose 1-5 µM, time 2.0 day; outline: as §2
[10] = system: Hepatitis B virus; assay: Antiviral activity against HBV infected in AML12HBV10 cells assessed as change in total viral RNA at 1 uM after 2 days by Northern blot hybridization; type: functional, organism-based; settings: time 2.0 day; outline: as §2
[11] = system: Hepatitis B virus; assay: Antiviral activity against HBV infected in AML12HBV10 cells assessed as change in core protein at 1 uM after 2 days by Northern blot hybridization; type: functional, organism-based; settings: time 2.0 day; outline: as §2
[12] = system: Hepatitis B virus; assay: Antiviral activity against HBV infected in AML12HBV10 cells assessed as change in encapsidated pgRNA at 1 uM after 2 days by Northern blot hybridization; type: functional, organism-based; settings: time 2.0 day; outline: as §1
[13] = system: Hepatitis B virus; assay: Antiviral activity against HBV infected in AML12HBV10 cells assessed as change in capsids at 1 uM after 2 days by Northern blot hybridization; type: functional, organism-based; settings: time 2.0 day; outline: as §3
[14] = system: Hepatitis B virus; assay: Antiviral activity against HBV infected in AML12HBV10 cells assessed as change in capsid associated viral DNA at 1 uM after 2 days by Northern blot hybridization; type: functional, organism-based; settings: time 2.0 day; outline: as §3
[15] = system: Hepatitis B virus; assay: Antiviral activity against HBV infected in AML12HBV10 cells assessed as change in DNA replication intermediates at 1 uM after 2 days by Northern blot hybridization; type: functional, organism-based; settings: time 2.0 day; outline: as §2
[16] = system: Hepatitis B virus; assay: Antiviral activity against HBV infected in AML12HBV10 cells assessed as decrease in capsid assembly at 2 uM after 2 days by Northern blot hybridization; type: functional, organism-based; settings: time 2.0 day; outline: as §3
[17] = system: Hepatitis B virus; assay: Antiviral activity against HBV infected in AML12HBV10 cells assessed as accumulation of capsid at 5 uM after 2 days by Northern blot hybridization; type: functional, organism-based; settings: time 2.0 day; outline: as §3
[18] = system: Hepatitis B virus; assay: Antiviral activity against HBV infected in AML12HBV10 cells assessed as reduction in encapsidated pgRNA at 2 uM after 2 days by Northern blot hybridization; type: functional, organism-based; settings: time 2.0 day; outline: as §1
[19] = system: Hepatitis B virus; assay: Antiviral activity against HBV infected in AML12HBV10 cells assessed as reduction in viral DNA replication at 2 uM after 2 days by Northern blot hybridization; type: functional, organism-based; settings: time 2.0 day; outline: as §2

SMILES: CCC(C)NS(=O)(=O)c1ccc(F)c(C(=O)Nc2ccc(F)c(F)c2)c1 (centres undefined)
- Activity [1]: Active
- Activity [2]: Active

SMILES: O=C(Nc1ccc(F)c(Cl)c1)N1CCNc2ccccc21
- EC50 [3]: 0.51 µM
- CC50 [4]: > 100 µM
- Activity [5]: inactive
- Activity [6]: inactive
- Activity [7]: Active
- Activity [8]: Active
- Activity [9]: Active

SMILES: C=C1[C@H](CO)[C@@H](O)C[C@@H]1n1cnc2c(=O)[nH]c(N)nc21
- Activity [10]: inactive
- Activity [11]: inactive
- Activity [12]: inactive
- Activity [13]: inactive
- Activity [14]: Active
- Activity [15]: Active

SMILES: COC(=O)C1=C(C)NC(c2ncc(F)cc2F)=N[C@H]1c1ccc(F)cc1Cl
- Activity [16]: Active
- Activity [17]: Active
- Activity [18]: Active
- Activity [19]: Active
